# Laboratory results: ChEMBL document CHEMBL4321868, “Scaffold Simplification Strategy Leads to a Novel Generation of Dual Human Immunodeficiency Virus and Enterovirus-A71 Entry Inhibitors” (J Med Chem, 2020)
# The source made the active and inactive calls. No cut-off for these calls is given here.
# Tests used:
# [1] = system: Human immunodeficiency virus 1; test: Antiviral activity against HIV1 NL4.3 infected in human MT4 cells assessed as reduction in virus-induced cytopathic effect preincubated for 30 mins followed by viral infection and measured after 5 days by MTS assay; assay type: functional, organism-based; conditions: Human immunodeficiency virus 1, NL4.3, MT4
# [2] = Cytotoxicity against human MT4 cells assessed as reduction in cell viability measured after 5 days by MTS/PES assay; assay type: cell-based
# In short: (§1)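 MT-4 cells (RPMI-1640, 10% FCS, 1% L-glutamine) pre-incubated 30 min at 37 °C with compound, then infected with HIV-1 NL4.3 or HIV-2 ROD according to stock TCID50. After 5 days, CPE scored microscopically and viability read by MTS/PES at A490 to derive EC50; cytotoxicity measured by MTS/PES at 5 days in the same cells. SI = CC50/EC50. Mean ± S.D. of at least 3 experiments.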
# [3] = Selectivity index, ratio of CC50 for human MT4 cells to EC50 for HIV1 NL4.3 infected in human MT4 cells; assay type: toxicity, cell-based; conditions: read-out: Ratio CC50/EC50; in short: as §1
# [4] = system: Human immunodeficiency virus 1; test: Antiviral activity against HIV1 3B infected in human MT4 cells assessed as reduction in p24 production at 20 uM incubated for 1 hr prior to viral infection followed by compound washout and measured 8 hrs post-infection by ELISA; assay type: functional, organism-based
# [5] = target: Envelope glycoprotein gp160 (Human immunodeficiency virus 1) (UniProt Q6QLK5); test: Binding affinity to recombinant HIV1 3B gp120 by SPR analysis
# Sequence of Envelope glycoprotein gp160 (Human immunodeficiency virus 1) (Q6QLK5 1-814): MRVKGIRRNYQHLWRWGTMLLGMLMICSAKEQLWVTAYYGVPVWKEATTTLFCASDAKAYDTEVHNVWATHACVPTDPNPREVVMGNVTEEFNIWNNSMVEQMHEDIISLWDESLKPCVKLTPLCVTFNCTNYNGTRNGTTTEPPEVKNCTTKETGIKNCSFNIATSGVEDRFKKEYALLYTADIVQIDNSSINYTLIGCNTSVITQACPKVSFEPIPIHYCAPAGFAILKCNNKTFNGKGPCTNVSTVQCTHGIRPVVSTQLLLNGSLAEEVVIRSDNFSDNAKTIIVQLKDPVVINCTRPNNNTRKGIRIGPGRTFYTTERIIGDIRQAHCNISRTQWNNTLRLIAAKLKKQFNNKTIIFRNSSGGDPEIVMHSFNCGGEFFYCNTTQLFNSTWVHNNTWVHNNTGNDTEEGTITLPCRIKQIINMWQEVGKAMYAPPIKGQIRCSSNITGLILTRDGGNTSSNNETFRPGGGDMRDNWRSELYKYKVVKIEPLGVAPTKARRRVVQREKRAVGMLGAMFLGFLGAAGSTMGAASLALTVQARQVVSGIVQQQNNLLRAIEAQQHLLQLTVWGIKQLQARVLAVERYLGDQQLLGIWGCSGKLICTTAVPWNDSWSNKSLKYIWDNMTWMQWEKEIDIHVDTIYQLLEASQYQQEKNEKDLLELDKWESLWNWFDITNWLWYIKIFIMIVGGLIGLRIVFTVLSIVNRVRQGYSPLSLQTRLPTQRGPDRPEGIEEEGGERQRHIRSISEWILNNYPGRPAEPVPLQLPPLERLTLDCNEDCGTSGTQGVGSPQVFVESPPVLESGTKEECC
# [6] = target: Envelope glycoprotein gp160 (Human immunodeficiency virus 1) (UniProt Q6QLK5); test: (§2) Inhibition of biotinylated-heparin binding to recombinant HIV1 3B gp120 by SPR analysis
# In short: (§3)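 SPR at 25 °C in PBS with 5% DMSO, 0.005% Tween20, pH 7.4. Minimally biotinylated heparin captured (880 RU) on streptavidin chip. Recombinant HIV-1 IIIB gp120 (10 nM) alone or premixed with a compound concentration range injected 2 min at 10 μl/min; regenerated with 1 M NaCl/10 mM NaOH. Double-referenced; RU converted to % inhibition vs gp120 alone; nonlinear fit, three experiments.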
# [7] = target: Envelope glycoprotein gp160 (Human immunodeficiency virus 1, UniProt Q6QLK5); test: as §2; in short: as §3
# Sequence of Envelope glycoprotein gp160 (Q6QLK5 whole entry): as the sequence (Q6QLK5 1-814) above
# Enterovirus A71 [8] = test: Antiviral activity against Enterovirus A 71 BrCr infected in human RD cells assessed as reduction in virus-induced cytopathic effect preincubated for 1 day followed by viral infection and measured after 3 days by MTS/PMS method; assay type: functional, organism-based; conditions: strain BRCR
# In short: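 RD cells seeded in 96-well plates; next day serial compound dilutions plus virus at low MOI added. Incubation at 37 °C, 5% CO₂ until full CPE in untreated infected controls (3 days). Viability read by MTS/PMS; EC50 as 50% inhibition of virus-induced death from dose-response curves. CC50 from uninfected treated cells in the same setup; SI = CC50/EC50.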
# [9] = Selectivity index, ratio of CC50 for human RD cells to EC50 for Enterovirus A71 BrCr infected in human RD cells; assay type: toxicity, cell-based; conditions: read-out: Ratio CC50/EC50
# In short: (§4)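 RD cells seeded in 96-well plates; next day serial compound dilutions plus virus at low MOI added. Incubation at 37 °C, 5% CO₂ until full CPE in untreated infected controls (3 days). CC50 from uninfected treated cells in the same setup; SI = CC50/EC50.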
# Enterovirus A71 [10] = test: Antiviral activity against Enterovirus A71 genotype B2 11316 infected in human RD cells assessed as reduction in virus-induced cytopathic effect preincubated for 1 day followed by viral infection and measured after 3 days by MTS/PMS method; assay type: functional, organism-based; conditions: Enterovirus A, genotype B2 11316, RD; in short: as §4
# Enterovirus A71 [11] = test: Antiviral activity against Enterovirus A71 genotype B5 TW/70902/08 infected in human RD cells assessed as reduction in virus-induced cytopathic effect preincubated for 1 day followed by viral infection and measured after 3 days by MTS/PMS method; assay type: functional, organism-based; conditions: Enterovirus A, genotype B5 TW/70902/08, RD; in short: as §4
# Enterovirus A71 [12] = test: Antiviral activity against Enterovirus A71 genotype C2 H08300 461812 infected in human RD cells assessed as reduction in virus-induced cytopathic effect preincubated for 1 day followed by viral infection and measured after 3 days by MTS/PMS method; assay type: functional, organism-based; conditions: Enterovirus A, genotype C2 H08300 461812, RD; in short: as §4
# Enterovirus A71 [13] = test: Antiviral activity against Enterovirus A71 genotype C4 TW/1956/05 infected in human RD cells assessed as reduction in virus-induced cytopathic effect preincubated for 1 day followed by viral infection and measured after 3 days by MTS/PMS method; assay type: functional, organism-based; conditions: Enterovirus A, genotype C4 TW/1956/05, RD; in short: as §4
# RD [14] = test: Cytotoxicity against human RD cells assessed as adverse effect on cell; assay type: cell-based
# RD [15] = test: Cytotoxicity against human RD cells assessed as induction of cell morphological changes; assay type: cell-based
# [16] = Selectivity ratio of EC50 for Enterovirus A 71 BrCr infected in human RD cells to EC50 for Enterovirus A 71 genotype C4 TW/1956/05 infected in human RD cells; assay type: functional
# [17] = Selectivity ratio of EC50 for Enterovirus A 71 BrCr infected in human RD cells to EC50 for Enterovirus A 71 genotype B2 11316 infected in human RD cells; assay type: functional
# Enterovirus A71 [18] = test: Antiviral activity against Enterovirus A 71 BrCr infected in human RD cells assessed as reduction in viral RNA level at 20 uM preincubated for 1 hr followed by viral infection and measured 8 hrs post-infection by RT-qPCR analysis relative to control; assay type: functional, strain BRCR; parameters: scale not given: the % may be the effect or the level left
# In short: (§5)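 RD cells grown to confluence; compound at 20 μM in 2% FBS medium added 1 h before or 1, 2, 4 h after EV-A71 BrCr infection (MOI 1). Pirodavir 20 μM as entry-inhibitor reference; infected untreated cells as controls. At 8 h post-infection, intracellular RNA isolated and viral RNA quantified by RT-qPCR.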
# Enterovirus A71 [19] = test: Antiviral activity against Enterovirus A 71 BrCr infected in human RD cells assessed as reduction in viral RNA level at 20 uM treated 1 to 4 hrs post-infection and measured 8 hrs post-infection by RT-qPCR analysis; assay type: functional, strain BRCR; parameters: scale not given: the % may be the effect or the level left; in short: as §5
# Enterovirus A71 [20] = test: Antiviral activity against Enterovirus A 71 BrCr infected in human RD cells assessed as reduction in viral RNA level at 20 uM administered at onset of infection measured 8 hrs post-infection by RT-qPCR analysis relative to control; assay type: functional, strain BRCR; parameters: scale not given: the % may be the effect or the level left
# [21] = system: Human immunodeficiency virus 1; test: Antiviral activity against HIV1 3B infected in human MT4 cells assessed as reduction in p24 production at 20 uM administered at onset of infection measured 8 hrs post-infection by ELISA; assay type: functional, organism-based
# Enterovirus A71 [22] = test: Antiviral activity against Enterovirus A 71 BrCr harboring VP1 S184T mutant infected in human RD cells assessed as reduction in virus-induced cytopathic effect preincubated for 1 day followed by viral infection and measured after 3 days by MTS/PMS method; assay type: functional, organism-based, strain BRCR
# Enterovirus A71 [23] = test: Antiviral activity against Enterovirus A 71 BrCr harboring VP1 P246S mutant infected in human RD cells assessed as reduction in virus-induced cytopathic effect preincubated for 1 day followed by viral infection and measured after 3 days by MTS/PMS method; assay type: functional, organism-based, strain BRCR
# Enterovirus A71 [24] = test: Antiviral activity against Enterovirus A 71 BrCr harboring VP1 S184T/P246S mutant infected in human RD cells assessed as reduction in virus-induced cytopathic effect preincubated for 1 day followed by viral infection and measured after 3 days by MTS/PMS method; assay type: functional, organism-based, strain BRCR
# HeLa = test: Binding affinity to capsid protein VP1 five fold axis in Enterovirus A71 genotype B2 11316 infected in human HeLa cells at 20 uM measured after 1 hr by cryo-electron microscopic analysis; assay type: cell-based
# [25] = Selectivity index, ratio of CC50 for human MT4 cells to EC50 for HIV-1 NL4.3 infected in human MT4 cells
# [26] = system: Human immunodeficiency virus 2; test: Antiviral activity against HIV-2 ROD infected in human MT4 cells assessed as reduction in virus-induced cytopathic effect preincubated for 30 mins followed by viral infection and measured after 5 days by MTS assay; conditions: Human immunodeficiency virus 2, ISOLATE ROD
structure (smiles),measurement,setting,value
O=C(CCC(CCC(=O)NC(Cc1c(-c2cc(C(=O)O)cc(C(=O)O)c2)[nH]c2ccccc12)C(=O)O)(CCC(=O)NC(Cc1c(-c2cc(C(=O)O)cc(C(=O)O)c2)[nH]c2ccccc12)C(=O)O)[N+](=O)[O-])NC(Cc1c(-c2cc(C(=O)O)cc(C(=O)O)c2)[nH]c2ccccc12)C(=O)O (stereo not drawn),EC50,[1],270 nM
same,CC50 at 120 h,[2],> 100000 nM
same,selectivity ratio,[3],> 370
same,Activity,[4],Active
same,Activity,[5],Dose-dependent effect
same,inhibition,[6],Dose-dependent effect
same,IC50,[7],982 nM
same,EC50,Enterovirus A71 [8],350 nM
same,EC90,Enterovirus A71 [8],550 nM
same,selectivity ratio,[9],> 203
same,EC50,Enterovirus A71 [10],179 nM
same,EC50,Enterovirus A71 [11],81 nM
same,EC50,Enterovirus A71 [12],57 nM
same,EC50,Enterovirus A71 [13],38 nM
same,Activity,RD [14],Non-Toxic
same,Activity,RD [15],Non-Toxic
same,Ratio EC50,[16],9
same,Ratio EC50,[17],2
same,Activity,Enterovirus A71 [18],100%
same,Activity,Enterovirus A71 [19],0%
same,Activity,Enterovirus A71 [20],100%
same,Activity,[21],Active
same,EC50,Enterovirus A71 [22],2350 nM
same,EC50,Enterovirus A71 [23],1960 nM
same,EC50,Enterovirus A71 [24],2180 nM
same,Activity,HeLa,Active
same,selectivity ratio,[25],> 370
same,EC50,[26],630 nM
